Data reported in PMC4832308 (Cancer, 2015).

Assays:
[1] = plasma pharmacokinetics in patients; format: in vivo, human
[2] = urine pharmacokinetics in patients; details: human, in vivo
pS6RP = test: immuno‐histochemical staining of tumor biopsies; format: in vivo, human; details: pre‐ vs on‐treatment (days 15‐22), HCC and salivary gland tumor, 30‐mg/d cohort
Procedure, shortened: (§1)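 Optional pretreatment and on-treatment (days 15–22) tumor biopsies from 2 patients in the 30-mg/d cohort (HCC and salivary gland tumor). Paraffin-embedded sections were immunostained per antibody (pS6RP, p4EBP1, pAKT, Ki-67) or TUNEL-labelled, then scored by quantitative image analysis.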

Ki67 = test: immuno‐histochemical staining of tumor biopsies; format: in vivo, human; details: pre‐ vs on‐treatment (days 15‐22), HCC and salivary gland tumor, 30‐mg/d cohort
Procedure, shortened: as §1

p4EBP1 = test: immuno‐histochemical staining of tumor biopsies; format: in vivo, human; details: HCC sample after treatment initiation
Procedure, shortened: as §1

[3] = system: U87 glioblastoma multiforme; details: cited from earlier work

CO[C@H]1CC[C@H](N2C(=O)CNc3ncc(-c4ccc(C(C)(C)O)nc4)nc32)CC1 [CC‐223]
dose dependence of Cmax and AUC from time 0 to infinity ([1]; 30‐ to 60‐mg dose range, single or multiple doses): dose‐proportional
half-life ([1]; human, plasma, oral): 4.86 to 5.64 h
ratio of AUC0‐24 between day 15 and day 1 ([1]; multiple dosing): ≤ 22%
fraction excreted unchanged in urine [2]: < 0.2%
renal clearance [2]: negligible
pS6RP staining in tumor biopsies (pS6RP): Significant inhibition
Ki67 staining in tumor biopsies (Ki67): Significant inhibition
p4EBP1 in tumor biopsy (p4EBP1): inhibition
single‐agent activity in xenograft model [3]: single‐agent activity
